# Measured values collected from several papers.
# Protocols differ between the studies behind these lines.
# Read-out: cell growth or viability
SMILES,cell line,test,conditions,quantity,value
O=C1Nc2ccccc2C1=NNc1nnc2n1N=C(c1ccccc1)CS2,OVCAR-4,SRB,10 µM,inhibition,41%
NC(=O)c1cc(Cl)ccc1NC(=O)COc1ccccc1,OVCAR-4,,,GI50,> 100000 nM
CC(C)C[C@H](NC(=O)[C@H](Cc1ccccc1)NC(=O)c1cnccn1)B(O)O,HCC38,ATP luminescence,,IC50,9.9 nM
COc1cc(-c2ccc(-c3ccc(C(=N)N)nc3)s2)cc(OC)c1OC,OVCAR-4,SRB,,GI50,2690 nM
O=C(CN1C(=O)/C(=C/c2ccccc2)SC1=S)Nc1ccccc1,A549,MTT,10 µM,inhibition,43.3%
COc1cccc(Oc2ccccc2NC(=O)CNC(=O)c2cccc3ccccc23)c1,OVCAR-4,SRB,48 h,GI50,776 nM
COc1cccc(NC(=O)CN2C(=O)/C(=C/c3cccs3)SC2=S)c1,A549,MTT,10 µM,inhibition,12.4%
Cn1nnc2c(C(N)=O)ncn2c1=O,AZ-521,,,EC50,173 µM
CCOc1ccc(/C=C2\SC(=S)N(CC(=O)Nc3ccccc3)C2=O)cc1,A549,MTT,10 µM,inhibition,48.2%
COc1ccc(-c2ccc(-c3ccc(C(=N)N)nc3)s2)cc1Cl,OVCAR-4,SRB,,GI50,1740 nM
